{
  "source": "paper PMC4818746",
  "about": "(Annals of Clinical and Translational Neurology, 2016)",
  "key": {"LRRK2-G2019S [1]": {"target": "T1, LRRK2-G2019S (Homo sapiens, UniProt Q5S007, G2019S)", "T1 sequence (Q5S007 whole entry G2019S)": "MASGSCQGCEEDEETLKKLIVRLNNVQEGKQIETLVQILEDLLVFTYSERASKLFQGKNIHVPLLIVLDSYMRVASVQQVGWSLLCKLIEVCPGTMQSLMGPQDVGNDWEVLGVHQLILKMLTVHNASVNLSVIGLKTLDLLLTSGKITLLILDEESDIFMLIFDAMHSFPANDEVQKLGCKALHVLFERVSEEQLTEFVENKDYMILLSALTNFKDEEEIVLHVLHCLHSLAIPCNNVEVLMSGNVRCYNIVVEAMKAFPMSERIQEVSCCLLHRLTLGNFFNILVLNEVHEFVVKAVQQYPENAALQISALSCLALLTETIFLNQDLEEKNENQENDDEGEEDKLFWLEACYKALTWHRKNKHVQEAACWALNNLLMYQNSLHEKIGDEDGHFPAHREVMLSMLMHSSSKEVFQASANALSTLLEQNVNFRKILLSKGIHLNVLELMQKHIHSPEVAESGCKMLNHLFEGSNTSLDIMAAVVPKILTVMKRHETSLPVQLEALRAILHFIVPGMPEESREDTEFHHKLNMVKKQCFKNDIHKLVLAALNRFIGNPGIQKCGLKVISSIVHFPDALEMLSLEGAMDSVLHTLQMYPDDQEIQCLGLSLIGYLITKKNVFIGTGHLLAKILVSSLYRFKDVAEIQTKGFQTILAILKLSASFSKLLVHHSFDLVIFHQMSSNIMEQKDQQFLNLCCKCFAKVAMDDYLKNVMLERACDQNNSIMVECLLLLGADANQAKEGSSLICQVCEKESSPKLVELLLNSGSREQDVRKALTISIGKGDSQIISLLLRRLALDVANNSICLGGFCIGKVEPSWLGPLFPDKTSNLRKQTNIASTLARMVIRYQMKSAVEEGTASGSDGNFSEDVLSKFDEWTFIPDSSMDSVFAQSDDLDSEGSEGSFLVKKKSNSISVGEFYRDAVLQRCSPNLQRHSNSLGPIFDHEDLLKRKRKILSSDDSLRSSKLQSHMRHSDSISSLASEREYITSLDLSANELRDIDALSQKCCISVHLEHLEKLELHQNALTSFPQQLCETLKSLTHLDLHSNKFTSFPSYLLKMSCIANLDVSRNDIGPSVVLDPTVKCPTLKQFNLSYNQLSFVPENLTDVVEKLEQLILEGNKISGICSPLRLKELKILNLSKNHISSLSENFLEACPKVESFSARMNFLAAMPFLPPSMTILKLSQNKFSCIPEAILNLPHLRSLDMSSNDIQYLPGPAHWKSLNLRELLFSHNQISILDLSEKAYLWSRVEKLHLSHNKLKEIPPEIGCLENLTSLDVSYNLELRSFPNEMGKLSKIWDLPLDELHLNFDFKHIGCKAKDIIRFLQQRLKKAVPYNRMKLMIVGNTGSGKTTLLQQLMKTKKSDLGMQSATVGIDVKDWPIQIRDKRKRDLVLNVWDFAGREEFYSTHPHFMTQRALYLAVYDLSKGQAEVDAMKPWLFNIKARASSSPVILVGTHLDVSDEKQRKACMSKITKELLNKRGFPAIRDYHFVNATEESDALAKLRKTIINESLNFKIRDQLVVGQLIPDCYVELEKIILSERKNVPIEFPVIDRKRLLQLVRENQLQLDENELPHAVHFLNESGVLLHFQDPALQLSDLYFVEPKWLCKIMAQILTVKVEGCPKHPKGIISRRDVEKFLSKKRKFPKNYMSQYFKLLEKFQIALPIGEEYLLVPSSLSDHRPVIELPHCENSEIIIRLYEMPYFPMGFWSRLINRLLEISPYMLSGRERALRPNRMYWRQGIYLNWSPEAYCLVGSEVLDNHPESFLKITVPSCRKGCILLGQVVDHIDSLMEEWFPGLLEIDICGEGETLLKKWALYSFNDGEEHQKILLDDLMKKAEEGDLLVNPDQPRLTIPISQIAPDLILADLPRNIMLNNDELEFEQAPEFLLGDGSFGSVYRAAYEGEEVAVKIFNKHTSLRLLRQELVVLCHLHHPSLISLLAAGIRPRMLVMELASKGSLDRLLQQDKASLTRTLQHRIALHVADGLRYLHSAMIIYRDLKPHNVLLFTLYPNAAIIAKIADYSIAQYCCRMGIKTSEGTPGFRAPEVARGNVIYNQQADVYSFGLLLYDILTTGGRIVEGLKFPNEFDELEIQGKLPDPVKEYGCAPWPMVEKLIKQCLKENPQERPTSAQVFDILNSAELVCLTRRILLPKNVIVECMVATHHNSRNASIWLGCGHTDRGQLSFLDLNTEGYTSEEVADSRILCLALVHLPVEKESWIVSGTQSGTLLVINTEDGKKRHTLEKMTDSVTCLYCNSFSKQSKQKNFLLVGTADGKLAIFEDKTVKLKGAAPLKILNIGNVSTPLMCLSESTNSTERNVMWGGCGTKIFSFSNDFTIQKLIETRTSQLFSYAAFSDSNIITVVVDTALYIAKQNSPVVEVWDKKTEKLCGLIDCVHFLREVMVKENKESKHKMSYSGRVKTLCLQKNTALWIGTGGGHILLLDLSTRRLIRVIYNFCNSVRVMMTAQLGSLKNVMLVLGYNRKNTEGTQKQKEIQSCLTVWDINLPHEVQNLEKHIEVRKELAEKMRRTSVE", "test": "Filter-binding kinase assay, G2019S activity on LRRKtide", "format": "biochemical", "how_it_was_run": "(§1)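 Recombinant LRRK2 G2019S (0.8 μg) with 5 μg synthetic peptide substrate, 10 μCi [γ32P]ATP and 1X kinase buffer in 40 μL, incubated at 30°C for 20 min. 10 μL of reaction spotted onto P81 phosphocellulose disks, washed twice in 75 mmol/L phosphoric acid, then counted by liquid scintillation. Reported as mean CPM ± SEM (n = 4) of phosphorylated peptide.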"}, "LRRK2-G2019S [2]": {"target": "T1, LRRK2-G2019S", "test": "Filter-binding kinase assay, G2019S activity on PEPrx3", "format": "biochemical", "how_it_was_run": "as §1"}, "LRRK2-G2019S [3]": {"target": "T1, LRRK2-G2019S", "test": "Radiometric kinase assay, LRRK2-G2019S activity on MBP", "format": "biochemical", "conditions": "for reduction of p-MBP: G2019S on MBP, 2 μmol/L antioxidant, relative to vehicle control; for inhibition of p-MBP (in words): screen of 84 antioxidants, 2 μmol/L"}, "[4]": {"test_system": "ddc‐GAL4‐hLRRK2 G2019S flies", "test": "Oxidative state assays", "format": "in vivo, Drosophila", "conditions": "10 μmol/L in food, relative fluorescence, control 31,756 ± 4142"}, "[5]": {"test_system": "LRRK2 G2019S‐expressing transgenic flies", "test": "Number of TH+ DA neurons in G2019S fly brains", "format": "in vivo, Drosophila", "conditions": "10 μmol/L in diet; for increase in number of neurons in PPM3: 60 days posteclosion", "how_it_was_run": "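G2019S transgenic flies (ddc-GAL4 driver) fed cornmeal food containing test compound at 10 μmol/L (DMSO) or plain food, at 25°C. Whole-mount adult brains dissected 60 days after eclosion and immunostained with rabbit anti-TH (1:200). DA neurons scored per cluster, including PPM3, by confocal microscopy. Given as mean count per cluster (n = 4; cohort of 20).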"}, "[6]": {"conditions": "cited from earlier work"}, "dopaminergic neurons": {"test_system": "dopaminergic neurons", "conditions": "mouse; cited from earlier work"}, "[7]": {"test_system": "LRRK2 G2019S‐expressing transgenic flies", "test": "Climbing assay", "format": "in vivo, Drosophila", "conditions": "10 μmol/L in diet"}, "[8]": {"test_system": "LRRK2 G2019S‐expressing transgenic flies", "test": "Lifespan / survival of G2019S flies", "format": "in vivo, Drosophila", "conditions": "nonsignificant", "how_it_was_run": "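ddc-GAL4-hLRRK2 G2019S flies raised at 25°C on cornmeal food, replaced every 2 days, either plain or with test compound in DMSO added at 10 μmol/L. Read-out is the percentage of surviving flies; n = 4 cohorts of 60.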"}, "LRRK2-WT": {"target": "LRRK2-WT (Homo sapiens, UniProt Q5S007)", "sequence (Q5S007 whole entry)": "as the sequence (Q5S007 whole entry G2019S) above, with S2019G counted along it", "test": "Radiometric kinase assay, LRRK2-WT activity on MBP", "format": "biochemical", "conditions": "IC50 against LRRK2-WT, MBP substrate"}},
  "data": [
    {"smiles": "O=c1cc(-c2ccccc2)oc2cc(O)c(O)c(O)c12", "note": "[Baicalein]", "values": [
      {"measurement": "kinase activity toward LRRKtide (in words)", "setting": "LRRK2-G2019S [1]", "result": "most significantly reduced"},
      {"measurement": "kinase activity toward PEPrx3 (in words)", "setting": "LRRK2-G2019S [2]", "result": "most significantly reduced"}
    ]},
    {"smiles": "COc1cc(/C=C/C(=O)CC(=O)/C=C/c2ccc(O)c(OC)c2)ccc1O", "note": "[Curcumin]", "values": [
      {"measurement": "reduction of p-MBP", "setting": "LRRK2-G2019S [3]", "result": "~ 90%"}
    ]},
    {"smiles": "O=c1ccc2cc(O)c(O)cc2o1", "note": "[Esculetin]", "values": [
      {"measurement": "kinase activity toward LRRKtide (in words)", "setting": "LRRK2-G2019S [1]", "result": "most significantly reduced"},
      {"measurement": "kinase activity toward PEPrx3 (in words)", "setting": "LRRK2-G2019S [2]", "result": "most significantly reduced"},
      {"measurement": "level of H2O2 in brain lysates", "setting": "[4]", "result": "20,220 ± 1909"},
      {"measurement": "increase in number of neurons in PPM3", "setting": "[5]", "result": "up to 55%"},
      {"measurement": "crossing of the blood–brain barrier", "setting": "[6]", "result": "readily cross the blood–brain barrier"},
      {"measurement": "protection of dopaminergic neurons against MPP+", "setting": "dopaminergic neurons", "result": "protect dopaminergic neurons against MPP+"}
    ]},
    {"smiles": "N[C@@H](CCC(=O)N[C@@H](CS)C(=O)NCC(=O)O)C(=O)O", "note": "[Glutathione]", "values": [
      {"measurement": "inhibition of p-MBP (in words)", "setting": "LRRK2-G2019S [3]", "result": "Weak or noninhibitory"}
    ]},
    {"smiles": "Cc1cc2c(C(C)C)c(O)c(O)c(C=O)c2c(O)c1-c1c(C)cc2c(C(C)C)c(O)c(O)c(C=O)c2c1O", "note": "[Gossypol]", "values": [
      {"measurement": "kinase activity toward LRRKtide (in words)", "setting": "LRRK2-G2019S [1]", "result": "most significantly reduced"},
      {"measurement": "kinase activity toward PEPrx3 (in words)", "setting": "LRRK2-G2019S [2]", "result": "most significantly reduced"}
    ]},
    {"smiles": "Oc1cc(O)cc(/C=C/c2ccc(O)c(O)c2)c1", "note": "[Piceatannol]", "values": [
      {"measurement": "kinase activity toward LRRKtide (in words)", "setting": "LRRK2-G2019S [1]", "result": "most significantly reduced"},
      {"measurement": "kinase activity toward PEPrx3 (in words)", "setting": "LRRK2-G2019S [2]", "result": "most significantly reduced"},
      {"measurement": "level of H2O2 in brain lysates", "setting": "[4]", "result": "20,061 ± 2910"},
      {"measurement": "increase in number of neurons in PPM3", "setting": "[5]", "result": "up to 55%"},
      {"measurement": "increase in climbing scores", "setting": "[7]", "result": "up to 22%"}
    ]},
    {"smiles": "CC(C)(Sc1cc(C(C)(C)C)c(O)c(C(C)(C)C)c1)Sc1cc(C(C)(C)C)c(O)c(C(C)(C)C)c1", "note": "[Probucol]", "values": [
      {"measurement": "inhibition of p-MBP (in words)", "setting": "LRRK2-G2019S [3]", "result": "Weak or noninhibitory"},
      {"measurement": "viability of TH+ neurons (in words)", "setting": "[5]", "result": "did not improve"},
      {"measurement": "decrease in lifespan", "setting": "[8]", "result": 11, "unit": "%"}
    ]},
    {"smiles": "O=C(/C=C/c1ccc(O)c(O)c1)O[C@H](Cc1ccc(O)c(O)c1)C(=O)O", "note": "[Rosmarinic acid]", "values": [
      {"measurement": "kinase activity toward LRRKtide (in words)", "setting": "LRRK2-G2019S [1]", "result": "most significantly reduced"},
      {"measurement": "kinase activity toward PEPrx3 (in words)", "setting": "LRRK2-G2019S [2]", "result": "most significantly reduced"}
    ]},
    {"smiles": "CN[C@@H]1C[C@H]2O[C@@](C)([C@@H]1OC)n1c3ccccc3c3c4c(c5c6ccccc6n2c5c31)C(=O)NC4", "note": "[Staurosporine]", "values": [
      {"measurement": "LRRK2 kinase activity (in words)", "setting": "LRRK2-G2019S [3]; 10^−3 and 10^−1 μmol/L staurosporine, Fig. 1C", "result": "reduced kinase activity"}
    ]},
    {"smiles": "CC1=CC(=O)C(C(C)C)=CC1=O", "note": "[Thymoquinone]", "values": [
      {"measurement": "IC50", "setting": "LRRK2-G2019S [3]; IC50 against LRRK2-G2019S, MBP substrate", "result": 125, "unit": "nM"},
      {"measurement": "IC50", "setting": "LRRK2-WT", "result": 673, "unit": "nM"},
      {"measurement": "kinase activity toward LRRKtide (in words)", "setting": "LRRK2-G2019S [1]", "result": "most significantly reduced"},
      {"measurement": "kinase activity toward PEPrx3 (in words)", "setting": "LRRK2-G2019S [2]", "result": "most significantly reduced"},
      {"measurement": "level of H2O2 in brain lysates", "setting": "[4]", "result": "18,445 ± 1229"},
      {"measurement": "increase in number of neurons in PPM3", "setting": "[5]", "result": "up to 55%"},
      {"measurement": "increase in climbing scores", "setting": "[7]", "result": "≤ 17", "unit": "%"},
      {"measurement": "crossing of the blood–brain barrier", "setting": "[6]", "result": "readily cross the blood–brain barrier"},
      {"measurement": "protection of dopaminergic neurons against MPP+", "setting": "dopaminergic neurons", "result": "protect dopaminergic neurons against MPP+"}
    ]},
    {"smiles": "CCCCCCCCOC(=O)/C=C/c1ccc(O)c(O)c1", "note": "[n-Octyl caffeate]", "values": [
      {"measurement": "reduction of p-MBP", "setting": "LRRK2-G2019S [3]", "result": "~ 90%"}
    ]},
    {"smiles": "CC1=C(/C=C/C(C)=C/C=C/C(C)=C/C=C/C=C(C)/C=C/C=C(C)/C=C/C2=C(C)CCCC2(C)C)C(C)(C)CCC1", "note": "[β-carotene]", "values": [
      {"measurement": "inhibition of p-MBP (in words)", "setting": "LRRK2-G2019S [3]", "result": "Weak or noninhibitory"}
    ]},
    {"smiles": "Cc1c(O)cc2c(c1C)O[C@](C)(CCC[C@H](C)CCC[C@H](C)CCCC(C)C)CC2", "note": "[γ‐Tocopherol]", "values": [
      {"measurement": "reduction of p-MBP", "setting": "LRRK2-G2019S [3]", "result": "~ 90%"}
    ]}
  ]
}
